Rows were chosen to be rich in hits. Some 1.6% of all compounds tested hit in one or more screens of this group.
MBD2 DNA inh = inhibitors of human MBD2 binding to methylated oligonucleotide. Q9UBB5. TR-FRET. inhibition, % at 4.4 µM. 370,000 tested, 0.31% active; in the data active means inhibition above about 13%
UHRF1 binding = UHRF1 methyl-DNA binding inhibition. AID 687016. inhibition, % at 4.4 µM. Q96T88. UHRF1 binding to methylated oligo, TR-FRET. 370,000 tested, 0.75% active; in the data active means inhibition above about 21%;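 further: UHRF1 SRA domain binding a hemimethylated CpG hairpin DNA probe; 0% = median of test compound wells and 100% = reference inhibitor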
LEDGF integ inh = blocks HIV-1 LEDGF/p75-dependent DNA integration. TR-FRET IN-LEDGF/p75 DNA integration, Eu/Cy5. inhibition, % at 3.7 µM. 370,000 tested, 0.64% active;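 active means inhibition above the screen-wide mean plus 3 SD, cut at about 13% in these data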;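 further: signal is the Cy5 over europium emission ratio at 671 and 618 nm; 0% = plate median of compound wells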
TDP2 absorb = blocks human TDP2 phosphodiesterase activity | recombinant TDP2, T5PNP hydrolysis, p-nitrophenol absorbance 415 nm | AID 720702 | inhibition, % at 12.8 µM | 370,000 tested, 0.34% active;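 active means inhibition above the mean of all tested compounds plus 3 SD, set per campaign, cut at about 25% in these data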;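 further: 0% = DMSO with enzyme and 100% = buffer with substrate but no TDP2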
Target sequence (O95551 whole entry, looked up): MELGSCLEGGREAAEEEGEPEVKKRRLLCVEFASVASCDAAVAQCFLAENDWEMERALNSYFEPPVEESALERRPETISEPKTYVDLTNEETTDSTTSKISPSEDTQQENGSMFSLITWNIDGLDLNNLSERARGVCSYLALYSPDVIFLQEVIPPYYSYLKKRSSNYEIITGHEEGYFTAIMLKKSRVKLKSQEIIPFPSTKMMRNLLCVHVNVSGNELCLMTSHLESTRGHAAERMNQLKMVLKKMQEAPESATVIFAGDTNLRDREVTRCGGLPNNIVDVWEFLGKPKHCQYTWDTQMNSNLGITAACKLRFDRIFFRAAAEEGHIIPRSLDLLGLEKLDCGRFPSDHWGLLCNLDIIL
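Evaluation: % inhibition relative to enzyme-containing and enzyme-free wells. Material: recombinant human TDP2. Benchmarks: enzyme-free and DMSO wells. Timing: enzyme reaction with compound for 2 h at 37 °C. Compound dosing: 12.8 µM only. Measured by: p-Nitrophenol epi absorbance. Reagent: T5PNP substrate at 5 mM, a TopII-DNA adduct mimic. Replication: single well per compound.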
* = called active by the depositor; ! = repeats disagree.

SMILES | MBD2 DNA inh | UHRF1 binding | LEDGF integ inh | TDP2 absorb
CC(=O)[C@@]1(O)Cc2c(O)c3c(c(O)c2[C@H](O[C@H]2C[C@H](N)[C@H](O)[C@H](C)O2)C1)C(=O)c1ccccc1C3=O | 106* | 95* | 0 | 12
O=C(NNC(=O)C1CCN(Cc2ccc(F)cc2Cl)CC1)Nc1ccc([N+](=O)[O-])cc1 | -2 | 29* | 6 | 0
Cc1nn(-c2ccccc2)c2sc(C(=O)N3CCN(S(=O)(=O)c4ccc(Br)s4)CC3)cc12 | -1 | -1 | -2 | -13
O=C(NCc1ccccc1)C1=C[C@H](c2ccccc2)C[C@H](OCc2ccc(CO)cc2)O1 | -2 | -4 | -2 | -17
O=C(Nc1cc([N+](=O)[O-])ccc1N1CCOCC1)c1cccs1 | -1 | -1 | 1 | 1
COc1ccccc1-c1cnc(C(O)c2cc(Cl)cc(Cl)c2)[nH]1 (configuration not stated) | 5 | 22* | 5 | -1
Nn1c(SCC(=O)Nc2ccccc2-c2ccccc2)nnc1-c1cc(-c2ccc(Cl)cc2)n[nH]1 | 3 | -1 | -2 | -10
Cn1ccc(/C=N/N=C2/NC(=O)CS2)n1 | -6 | 37* | 2 | 6
O=C(Nc1ccc(NC(=O)c2cc([N+](=O)[O-])ccc2N2CCOCC2)cc1)c1cccs1 | 9 | 23* | -2 | -21
CC(NC(=O)c1ccc(S(=O)(=O)N(C)C)cc1)c1ccccc1 (configuration not stated) | 7 | 21* | 1 | 6
CC[C@@]1(C(=O)OC)N[C@H](CN(C)C(=O)Nc2ccc(OC)cc2)[C@@H]2C(=O)N(C)C(=O)[C@@H]21 | 11 | 22* | -5 | -3
CCCC(=O)c1ccc(OCc2cn(CC(=O)c3ccc(O)cc3)nn2)cc1 | 5 | 23* | 4 | 6
C=CCN(Cc1ccc2c(c1)OCO2)C(C#Cc1ccccc1)c1ccccc1C(F)(F)F (configuration not stated) | 3 | 1 | 1 | 2
CC(=O)NN1C(=O)c2ccccc2NC1c1ccccc1F (configuration not stated) | 2 | 63* | -4 | 0
O=S(=O)(c1ccccc1)c1nc(-c2ccccc2Cl)oc1NCCCN1CCOCC1 | 3 | 40* | -2 | -7
Cc1cc(OCCN2CCOCC2)ccc1Cl | 4 | 22* | 0 | 8
O=C(CSc1nc2c(c(=O)[nH]1)CCCC2)N1CCOCC1 | 0 | 5 | 3 | -2
Cc1cc(C)nc(SCc2ccc(F)cc2)n1 | 10 | 23* | 0 | 12
OC(c1ccccc1)(c1ccccc1)C1CCN(CCCNc2ccc(Cl)cc2Cl)CC1 | 1 | -2 | -2 | 7
FC(F)(F)c1ccc(CSc2nccn2-c2ccccc2)cc1 | -5 | 80* | -1 | 8
COc1cccc(-n2cc(CNC(=O)C3CCC(=O)N(C4CC4)C3)cn2)c1 (configuration not stated) | 9 | 21* | 4 | 3
Cc1nnn(C23CC4CC(CC(CC(=O)Nc5ccc(C)c(Cl)c5)(C4)C2)C3)n1 | 2 | 27* | 1 | -4
COc1ccc(N)cc1CN1CCN(c2ncc(Cc3ccccc3)cn2)CC1 | -3 | -1 | -1 | 10
Cc1cccc(OCCCN2CCOCC2)c1C | 1 | 0 | 2 | 8
CCOc1ccc(/C=N/Nc2ccccn2)cc1OC | -2 | 47* | 2 | 3
SMILES | MBD2 DNA inh | UHRF1 binding | LEDGF integ inh | TDP2 absorb
O=C(CSc1ccccn1)Nc1ccc(N2CCOCC2)cc1 | -7 | 93* | 3 | -2
COc1ccc(-c2nc3c4ccccc4ccn3c2Cc2cccc(Cl)c2)cc1OC | 5 | 23* | -3 | 0
CCOC(=O)[C@]12CCCCC/C=C\1N(CCc1ccc(Cl)cc1)C(=O)[C@H]2CC(=O)NCc1ccc(OC)c(OC)c1 | -5 | -2 | 5 | 2
CCOc1ccc(C(=O)N2CCCC2)cc1OC | 5 | 0 | 3 | -2
CCCN(CCO)CCCc1ccccc1 | 1 | -1 | 89* | 3
Cc1ccc(NC(=O)CSCc2ccco2)cc1 | 0 | -1 | -3 | 7
O=C(CSc1nc(-c2ccccc2)c(-c2ccccc2)o1)N1CCOCC1 | 0 | 92* | -2 | 0
CCN(Cc1nc(-c2ccccc2)no1)C(=O)c1ccoc1C | 1 | 5 | -1 | 8
COC(=O)c1ccc2nc(-c3ccc(C#N)cc3)c(Cc3ccsc3)n2c1 | 5 | 22* | 0 | 2
COc1cccc(C2C(C#N)=C(N)Oc3cc(C)oc(=O)c32)c1OC (configuration not stated) | -4 | -2 | 0 | 1
COC(=O)[C@H]1C[C@@]2(c3ccccc3)c3ccccc3N(S(=O)(=O)c3ccccc3)[C@H]2N1 | -1 | 6 | 1 | 3
Cn1cccc1C(=O)N1CCN(S(=O)(=O)c2ccc(F)cc2)CC1 | 2 | -2 | -2 | 3
CS(=O)(=O)N(CC(=O)N1CCOCC1)c1cccc(F)c1 | 1 | 0 | -2 | 15
COc1ccc(NC(=O)c2ccc(NC(=O)CN(C)CC(=O)Nc3c(C)cccc3C)cc2)cc1 | 0 | 22* | 1 | 1
Cc1cccc2sc(N(CCCN(C)C)C(=O)c3ccc(C(=O)c4ccccc4)cc3)nc12 | 4 | 34*! | -1 | 3
O=C(Nc1ccc(OCc2ccccc2)cc1)c1ccccc1 | 6 | 65* | 1 | -5
CCOc1ccc(-c2nc(CSCC(=O)NC3CCC3)c(C)o2)cc1 | -2 | -1 | -1 | 1
Cn1nc(-c2ccccc2)cc1NC(=O)Nc1ccccc1F | -2 | 68* | 3 | -4
C=CCN(CC=C)C(=S)NC(=O)c1ccc(OC)cc1 | 0 | -2 | -1 | 3
Cc1[nH]c2ccccc2c1SCC(=O)N1CCC(C)CC1 | 2 | 25* | -1 | 7
Cc1nn(C)c(C)c1N1C(=O)c2cccc3c(N)ccc(c23)C1=O | -73 | -311 | -2 | -1
COC(CNC(=O)[C@H](Cc1ccccc1)NC(C)(C)C(=O)NC1CCCCC1)OC | 4 | 4 | -4 | 6
CCOc1cc(C(C(=O)NCC2CCCO2)N(C(=O)Cn2nnc3ccccc32)c2ccc(NC(C)=O)cc2)ccc1O (configuration not stated) | 6 | 5 | -4 | -15
O=C(O)CCN(Cc1ccccc1)S(=O)(=O)c1ccccc1Cl | 7 | 22* | 1 | 9
CN(C)c1ccc(C=c2c3ccccc3n3c2cc(-c2ccc(Cl)cc2)[n+]3C)cc1 | 5 | 19 | 4 | 12
O=c1[nH][nH]c2c1[C@@H](c1ccc(F)cc1)O[C@H](CCc1ccccc1)C2 | -6 | 29* | 3 | -3

Screens: PubChem BioAssay, The Scripps Research Institute Molecular Screening Center
